This note sets out measurements from ChEMBL document CHEMBL1142419, “Antimycobacterial activities of novel 2-(sub)-3-fluoro/nitro-5,12-dihydro-5-oxobenzothiazolo[3,2-a]quinoline-6-carboxylic acid” (Bioorg Med Chem, 2008).

The structures appear in SMILES notation. ≈ marks a conversion by molar mass, not a printed value.

The subject of this experiment is Mycobacterium tuberculosis. As to the kind of experiment: Antimycobacterial activity against multidrug-resistant Mycobacterium tuberculosis by agar dilution method. It is filed as functional. Summed up: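 MIC by agar dilution on Middlebrook 7H11 agar supplemented with OADC, following an NCCLS-like procedure, run in duplicate. The MDR-TB clinical isolate was resistant to isoniazid, rifampicin, ethambutol and ofloxacin.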
`O=C(O)c1cn2c(n1)CN(c1cc3c(cc1F)c(=O)c(C(=O)O)c1sc4ccccc4n13)CC2` had an MIC of 0.39 µM (≈ 0.187 µg/mL). In the case of `CC(C)(C)OC(=O)NC1C2CN(c3cc4c(cc3F)c(=O)c(C(=O)O)c3sc5ccccc5n34)CC21` (centres undefined), inhibition of growth (MIC) required 0.18 µM (≈ 0.0917 µg/mL). Compound `O=C(O)c1c(=O)c2cc(F)c(N3CCN(C(c4ccccc4)c4ccc(Cl)cc4)CC3)cc2n2c1sc1ccccc12` (centres undefined) returned an MIC of 0.65 µM (≈ 0.389 µg/mL). For `O=C(O)c1c(=O)c2cc([N+](=O)[O-])c(N3CCC(N4CCCCC4)CC3)cc2n2c1sc1ccccc12`, the minimum inhibitory concentration (MIC) came to 1.54 µM (≈ 0.78 µg/mL). As for `O=C(O)c1c(=O)c2cc(F)c(N3CCSCC3)cc2n2c1sc1ccccc12`, the MIC was 7.55 µM (≈ 3.13 µg/mL). In turn, `O=C(O)c1c(=O)c2cc(F)c(N3CCC(O)(c4ccc(Cl)cc4)CC3)cc2n2c1sc1ccccc12` gave an MIC of 0.36 µM (≈ 0.188 µg/mL). In turn, `CC(C)(C)NC(=O)C1c2ccccc2CCN1c1cc2c(cc1F)c(=O)c(C(=O)O)c1sc3ccccc3n12` (centres undefined) displayed an MIC of 1.43 µM (≈ 0.777 µg/mL). As for `CCN(CC)C(=O)C1CCCN(c2cc3c(cc2F)c(=O)c(C(=O)O)c2sc4ccccc4n23)C1` (centres undefined), the figure is 0.08 µM (≈ 0.0396 µg/mL). For `O=C(O)c1c(=O)c2cc(F)c(N3CCN(C(=O)C4COc5ccccc5O4)CC3)cc2n2c1sc1ccccc12` (centres undefined) the value was 5.59 µM (≈ 3.13 µg/mL); for `O=C(O)c1c(=O)c2cc(F)c(N3CCC(N4CCCCC4)CC3)cc2n2c1sc1ccccc12`, 0.19 µM (≈ 0.0911 µg/mL). `CCN(CC)C(=O)C1CCCN(c2cc3c(cc2[N+](=O)[O-])c(=O)c(C(=O)O)c2sc4ccccc4n23)C1` (centres undefined) returned an MIC of 0.75 µM (≈ 0.392 µg/mL).

Compound `COc1c(N2CCNC(C)C2)c(F)cc2c(=O)c(C(=O)O)cn(C3CC3)c12` (centres undefined) [GATIFLOXACIN] had an MIC of 8.34 µM (≈ 3.13 µg/mL). As for `COc1cc2c(cc1OC)CN(c1cc3c(cc1F)c(=O)c(C(=O)O)c1sc4ccccc4n13)CC2`, the figure is 3.09 µM (≈ 1.56 µg/mL); as for `O=C(O)c1c(=O)c2cc(F)c(N3CCC4(CC3)OCCO4)cc2n2c1sc1ccccc12`, 0.86 µM (≈ 0.391 µg/mL); as for `CC(C)(C)OC(=O)NC1C2CN(c3cc4c(cc3[N+](=O)[O-])c(=O)c(C(=O)O)c3sc5ccccc5n34)CC21` (centres undefined), 0.73 µM (≈ 0.392 µg/mL). In turn, `COc1cc2c(cc1OC)CN(c1cc3c(cc1[N+](=O)[O-])c(=O)c(C(=O)O)c1sc4ccccc4n13)CC2` returned an MIC of 2.93 µM (≈ 1.56 µg/mL). Take `O=C(O)c1cn2c(n1)CN(c1cc3c(cc1[N+](=O)[O-])c(=O)c(C(=O)O)c1sc4ccccc4n13)CC2`: the MIC amounted to 0.77 µM (≈ 0.389 µg/mL). Take `Cc1onc(-c2c(F)cccc2F)c1C(=O)N1CCN(c2cc3c(cc2F)c(=O)c(C(=O)O)c2sc4ccccc4n23)CC1`: it took 5.06 µM (≈ 3.13 µg/mL) to inhibit growth (MIC). The compound `O=C(O)c1c(=O)c2cc([N+](=O)[O-])c(N3CCC4(CC3)OCCO4)cc2n2c1sc1ccccc12` showed an MIC of 0.39 µM (≈ 0.188 µg/mL). Compound `CC(C)(C)NC(=O)C1c2ccccc2CCN1c1cc2c(cc1[N+](=O)[O-])c(=O)c(C(=O)O)c1sc3ccccc3n12` (centres undefined) gave a minimum inhibitory concentration (MIC) of 5.49 µM (≈ 3.13 µg/mL). `O=C(O)c1c(=O)c2cc(F)c(N3CCN(Cc4ccc5c(c4)OCO5)CC3)cc2n2c1sc1ccccc12`: the MIC was determined as 5.89 µM (≈ 3.13 µg/mL). For `O=C(O)c1c(=O)c2cc([N+](=O)[O-])c(N3CCC(O)(c4ccc(Cl)cc4)CC3)cc2n2c1sc1ccccc12` the value was 2.84 µM (≈ 1.56 µg/mL); for `O=C(O)c1c(=O)c2cc(F)c(N3CCC(n4c(=O)[nH]c5cc(Cl)ccc54)CC3)cc2n2c1sc1ccccc12`, 5.56 µM (≈ 3.13 µg/mL); for `NNC(=O)c1ccncc1` [ISONIAZID], 45.6 µM (≈ 6.25 µg/mL).

Broadly, the MIC is the smallest concentration in the dilution series that meets the test's criterion for growth inhibition. Low values mean a more susceptible organism, high ones a less susceptible organism.
